From PubChem BioAssay come the findings set out here.

A short description of test [1]: inhibitors of TNFa-induced NFkB p65 translocation, primary screen, imaging, HUVEC, MLSMR starter and 10KST1 sets (AID 438;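 active = inhibition above 20% together with a positive visual image hit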;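 also: compound added about 3h40 before a 20 min TNFalpha stimulation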;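 as to inhibition: signal is the nuclear over cytoplasmic p65 intensity ratio per well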). To be noted: HUVEC TNFa-induced p65 nuclear translocation; cell count: measured here: nuclei count (cytotoxicity indicator), at 2.08 µM; inhibition: at 2 µM, stronger effect = higher value, 0% TNFa-plus-vehicle, 100% no-TNFa wells.
Test [2] in a line: inhibitors of E-selectin induction by TNFa, primary screen, imaging, HUVEC, immunofluorescence, MLSMR starter and 10KST1 sets (AID 487).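 As to inhibition: signal is fraction of cell area covered by stained E-selectin grains.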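 As to nuclei count: 100% = median nuclei count of all wells on the same plate.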 To be noted: HUVEC TNFalpha-induced E-selectin immunofluorescence imaging, at 2 µM; inhibition: stronger effect = higher value; nuclei count: measured here: cell number, toxicity.
The nature of test [3]: DUSP6 inhibitors restoring Erk phosphorylation by chemical complementation, primary imaging in DUSP6-transfected HeLa (AID 609;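 active = compounds giving at least 50% inhibition in the cell-based MKP-3 phosphatase rescue imaging test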;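 as to inhibition: phospho-Erk level distribution per well compared with pooled transfected vehicle control wells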). The note with it: HeLa MKP-3 transfected, phospho-Erk imaging KS statistic, at 10 µM, cells stimulated with TPA for 15 min.
Test [4] has as its target Dual specificity protein phosphatase 6 (Homo sapiens) (UniProt Q16828). The test is described as above. The note with it: HeLa MKP-3 transfected, phospho-Erk imaging KS statistic; at 10 µM; stronger effect = higher value; cells stimulated with TPA for 15 min.
The target of test [5] is Voltage-gated potassium channel subunit beta-2 (Rattus norvegicus) (UniProt P62483). Nature of the test: KvBeta enzyme negative modulators, primary screen, biochemical, NADPH fluorescence (AID 622;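 active = fluorescence slope higher than the sample average by over 3 SD, cut at about -0.22 in these data, passing the limit was not always enough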;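 also: slope of raw intensity against log time taken from 70 to 1610 s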). To be noted: recombinant KvBeta, 4-cyanobenzaldehyde reduction, at 10 µM, stronger effect = higher value.
Chain of Voltage-gated potassium channel subunit beta-2 (Rattus norvegicus) (P62483 whole entry, looked up): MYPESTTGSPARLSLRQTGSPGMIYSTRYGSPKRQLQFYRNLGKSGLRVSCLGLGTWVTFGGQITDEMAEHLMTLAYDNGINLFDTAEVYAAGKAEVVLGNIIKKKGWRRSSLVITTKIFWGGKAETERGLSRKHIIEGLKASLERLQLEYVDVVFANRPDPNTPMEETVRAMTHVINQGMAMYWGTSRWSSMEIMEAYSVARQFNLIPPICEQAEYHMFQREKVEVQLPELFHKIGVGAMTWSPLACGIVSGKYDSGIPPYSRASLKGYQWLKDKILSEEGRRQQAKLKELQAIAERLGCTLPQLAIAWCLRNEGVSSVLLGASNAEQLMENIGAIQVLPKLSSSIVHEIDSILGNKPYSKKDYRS
For test [6] the target is unchanged. The test can be described thus: KvBeta positive modulators, primary screen, biochemical, NADPH fluorescence (AID 623;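 active = NADPH fluorescence slope more negative than the mean of all samples by about 3 SD, 99.7% confidence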;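 also: fluorescence intensity change per second fitted from 20 to 320 s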). The note with it: Recombinant KvBeta, NADPH fluorescence decrease slope, 10 min; at 10 µM; stronger effect = lower value.
In test [7] the target is Alpha-2C adrenergic receptor (Homo sapiens) (UniProt P18825). The test can be described thus: modulators of alpha2C/GIRK thallium flux, primary screen, cell-based, HEK293 alpha2C/GIRK1/2 (AID 624;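 active = fluorescence slope after compound addition differing from the mean of all screened samples at 99.7% confidence, in either direction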;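 also: slope of fluorescence ratio to pre-addition baseline per second over 15 to 24 s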). The note with it: thallium flux BTC fluorescence, at 10 µM, actives lie on both sides.
Chain of Alpha-2C adrenergic receptor (Homo sapiens) (P18825 whole entry, looked up): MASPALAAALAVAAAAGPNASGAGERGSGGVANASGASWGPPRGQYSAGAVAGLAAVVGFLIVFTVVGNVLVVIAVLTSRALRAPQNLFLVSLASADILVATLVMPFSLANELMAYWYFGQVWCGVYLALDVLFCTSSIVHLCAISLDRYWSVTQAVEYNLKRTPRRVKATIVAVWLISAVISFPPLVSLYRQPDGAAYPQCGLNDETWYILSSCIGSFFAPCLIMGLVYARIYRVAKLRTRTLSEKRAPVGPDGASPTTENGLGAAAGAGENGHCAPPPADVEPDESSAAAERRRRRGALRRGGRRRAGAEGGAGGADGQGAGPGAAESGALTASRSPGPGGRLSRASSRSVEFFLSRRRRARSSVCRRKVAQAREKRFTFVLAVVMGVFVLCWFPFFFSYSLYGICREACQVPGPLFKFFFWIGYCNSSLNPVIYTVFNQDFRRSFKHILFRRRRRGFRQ
The nature of test [8]: inhibitors of larval lipid processing in zebrafish, primary screen, whole organism, PED6 fluorescence, gall bladder and intestine (AID 686;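 active = a full or partial loss of lipid-probe fluorescence in the fish gall bladder, intestine or both, judged by eye; inactive = no fluorescence loss, or compound toxic to the fish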;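 also: larvae 5 to 7 days old with five fish per well; signal comes from phospholipase A2 cleavage of quenched PED6 carried via bile; overnight exposure to compound and PED6 before scoring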). The note with it: Zebrafish larvae PED6 lipid processing, fluorescence scoring; screened at 20 µM (by protocol). The method in brief:
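system = live zebrafish larvae aged 5-7 days, whole organism | probe or stimulus = ingested quenched lipid PED6 at 100 nM | doses = 20 µM single dose | timing = overnight exposure | detection = fluorescence microscopy with visual scoring of gall bladder and intestine | read-out = visual per-well fluorescence inhibition score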

Test [9] is described as follows: inhibitors of Chlamydomonas gravitaxis, primary screen, whole organism, Chlamydomonas reinhardtii, WT vs cilia-less mutant, absorbance, 96-well (AID 463189;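 active = inhibition at or above 50% relative to wild type and mutant plate controls; inactive = inhibition below 50%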;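 also: 0% = wild type cc124 cells in DMSO and 100% = ciliumless bld1 mutant cells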). The note with it: OD600 absorbance, 2 days, at 10 µM, stronger effect = higher value.
The mark [10] stands for this setting: measured here: cell density z-score.
Where [11] appears, read: measured here: nuclear c-Myc green intensity z-score.
Setting [12] is: measured here: nuclear pErk red intensity z-score, stronger effect = higher value.

Calls of active or inactive are those of the source.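 The calls were made as follows, unless noted: active = visually confirmed hit in the image check and inhibition above 20%; inconclusive = visually confirmed hit but inhibition not above 20%; inactive = no visual hit in the image check.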

As usually defined, the inhibition is the change of the read-out against control, counted positive when it falls.

Chain of Dual specificity protein phosphatase 6 (Homo sapiens) (Q16828 whole entry, looked up): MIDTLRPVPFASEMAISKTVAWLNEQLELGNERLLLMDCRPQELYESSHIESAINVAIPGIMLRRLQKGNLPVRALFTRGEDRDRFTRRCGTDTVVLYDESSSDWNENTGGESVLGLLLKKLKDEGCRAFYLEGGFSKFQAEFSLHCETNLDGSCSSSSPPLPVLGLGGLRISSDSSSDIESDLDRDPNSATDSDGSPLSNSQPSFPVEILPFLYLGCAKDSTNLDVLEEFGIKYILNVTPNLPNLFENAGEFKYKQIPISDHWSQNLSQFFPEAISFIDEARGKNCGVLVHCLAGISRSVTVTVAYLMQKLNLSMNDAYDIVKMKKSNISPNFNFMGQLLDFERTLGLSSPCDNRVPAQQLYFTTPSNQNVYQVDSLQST

Turning to `COc1ccc(-c2cc3nc4n(c(=O)c3s2)CCOC4)cc1`, the cell count in [1] came to 561. Besides, the inhibition is -7.1% (inactive) in [1], 30.7% (inactive) in test [2], -5.26% (inactive) in test [4] and 7.02% (inactive) in [9]. Moreover, the nuclei count in [2] was 157%. Besides, the z-score in test [3] (setting [10]) is -0.862; in [3] (setting [11]) it was -0.643; in test [3] (setting [12]) it was -0.319. For the same compound, in [5], the fluorescence slope is -0.185 (inactive). The NADPH fluorescence slope in test [6] was -1.6e-05 (inactive). Besides, the slope in [7] was 0.0053 (inactive). In test [8], the call was inactive.
For `COc1ccc(-c2oc3ncn4nc(COc5ccccc5)nc4c3c2-c2ccc(OC)cc2)cc1`, in test [1], the cell count is 621. Besides, the inhibition is -7.9% (inactive) in [1], -75% (inactive) in [2], -15% (inactive) in [4] and -3.79% (inactive) in [9]. Also, the nuclei count in test [2] worked out at 194%. In addition, the values for the z-score in test [3] (setting [10]), in [3] (setting [11]) and in test [3] (setting [12]) were -0.444, -0.952 and -0.924, respectively. In addition, the fluorescence slope in test [5] is -0.327 (inactive). In addition, in [6], the NADPH fluorescence slope was -1.2e-05 (inactive). Also, in [7], the slope was 0.0133 (inactive). For the same compound, the call in test [8] was inactive.
Regarding `CCn1c(SCC(=O)O)nc2sc3c(c2c1=O)CCC3`, the cell count in [1] was found to be 664. Moreover, the inhibition is -3.3% (inactive) in test [1], 9.9% (inactive) in test [2], 2.71% (inactive) in [4] and -0.935% (inactive) in test [9]. The nuclei count in [2] was 171%. Moreover, the z-score in test [3] (setting [10]) was -0.751; in test [3] (setting [11]) it was -1.02; in test [3] (setting [12]), -0.615. Besides, in [5], the fluorescence slope was -0.405 (inactive). Also, the NADPH fluorescence slope in test [6] was -5.6e-05 (inactive). The slope in test [7] is 0.00483 (inactive). The result in test [8] was inactive.
`Cc1nc2n[nH]c(N)c2c2c1COC(C)(C)C2`: in test [1], the cell count came to 674. Besides, the inhibition was -22.2% (inactive) in test [1], -454% (inactive) in test [2], 5.57% (inactive) in [4] and 3.25% (inactive) in test [9]. In test [2], the nuclei count worked out at 178%. For the same compound, the z-score in test [3] (setting [10]) is 0.565; in test [3] (setting [11]), -1.79; in [3] (setting [12]), -0.0762. In [5], the fluorescence slope is -0.516 (inactive). Also, the NADPH fluorescence slope in test [6] was -0.000106 (inactive). For the same compound, in test [7], the slope is 0.00411 (inactive). The compound was called inactive in test [8].
As for `COc1ccc(CCn2c(C)ccc2C)cc1OC`, the cell count in [1] turned out to be 476. Also, the inhibition in test [1] is -5.7% (inactive); in test [2] it was -58.3% (inactive); in test [4], 3.66% (inactive); in test [9] it was -7.78% (inactive). The nuclei count in test [2] was determined as 112%. The z-score in test [3] (setting [10]) was -0.324; in test [3] (setting [11]) it was 0.735; in test [3] (setting [12]), -0.301. The fluorescence slope in test [5] is -0.488 (inactive). The NADPH fluorescence slope in test [6] is -8e-05 (inactive). Besides, the slope in test [7] is 0.00401 (inactive). Moreover, in test [8], the call was inactive.
On to `CCCCNC(=O)N1CCOCCOCCN(C(=O)NCCCC)CCOCC1`, for which the cell count in test [1] stood at 524. In addition, the inhibition in test [1] is -14.1% (inactive); in [2], -164% (inactive); in test [4] it was 31.7% (inactive); in test [9], 9.99% (inactive). This compound also displayed a nuclei count in test [2] of 138%. Moreover, the figures for the z-score in test [3] (setting [10]), in test [3] (setting [11]) and in test [3] (setting [12]) were 2.57, -1.63 and -0.914, respectively. The fluorescence slope in test [5] was -0.55 (inactive). Also, the NADPH fluorescence slope in test [6] was -2.2e-05 (inactive). Further, the slope in test [7] was 0.0049 (inactive). For the same compound, the call in [8] was inactive.
As for `Clc1ccc(-c2nnc3sc(Cc4cccs4)nn23)cc1`, in [1], the cell count was 671. For the same compound, the inhibition is -3.4% (inactive) in test [1], -156% (inactive) in test [2], 22.7% (inactive) in test [4] and 19.8% (inactive) in [9]. Further, in test [2], the nuclei count came out at 134%. Moreover, the figures for the z-score in test [3] (setting [10]), in test [3] (setting [11]) and in [3] (setting [12]) were 0.365, -1.12 and -1.66, respectively. Further, in [5], the fluorescence slope is -0.451 (inactive). Further, the NADPH fluorescence slope in test [6] was -4.9e-05 (inactive). The slope in [7] was 0.00474 (inactive). Moreover, in [8], the compound was classed as inactive.
